The source made the active and inactive calls. No cut-off for these calls is given here.
What was measured:
[1] = target: T1, DNA topoisomerase 1 (Homo sapiens) (UniProt P11387); test: Inhibition of topoisomerase 1 (unknown origin)-mediated relaxation of supercoiled plasmid DNA assessed as intensity of supercoiled DNA after 30 mins by agarose gel electrophoresis relative to camptothecin
T1 sequence (whole entry): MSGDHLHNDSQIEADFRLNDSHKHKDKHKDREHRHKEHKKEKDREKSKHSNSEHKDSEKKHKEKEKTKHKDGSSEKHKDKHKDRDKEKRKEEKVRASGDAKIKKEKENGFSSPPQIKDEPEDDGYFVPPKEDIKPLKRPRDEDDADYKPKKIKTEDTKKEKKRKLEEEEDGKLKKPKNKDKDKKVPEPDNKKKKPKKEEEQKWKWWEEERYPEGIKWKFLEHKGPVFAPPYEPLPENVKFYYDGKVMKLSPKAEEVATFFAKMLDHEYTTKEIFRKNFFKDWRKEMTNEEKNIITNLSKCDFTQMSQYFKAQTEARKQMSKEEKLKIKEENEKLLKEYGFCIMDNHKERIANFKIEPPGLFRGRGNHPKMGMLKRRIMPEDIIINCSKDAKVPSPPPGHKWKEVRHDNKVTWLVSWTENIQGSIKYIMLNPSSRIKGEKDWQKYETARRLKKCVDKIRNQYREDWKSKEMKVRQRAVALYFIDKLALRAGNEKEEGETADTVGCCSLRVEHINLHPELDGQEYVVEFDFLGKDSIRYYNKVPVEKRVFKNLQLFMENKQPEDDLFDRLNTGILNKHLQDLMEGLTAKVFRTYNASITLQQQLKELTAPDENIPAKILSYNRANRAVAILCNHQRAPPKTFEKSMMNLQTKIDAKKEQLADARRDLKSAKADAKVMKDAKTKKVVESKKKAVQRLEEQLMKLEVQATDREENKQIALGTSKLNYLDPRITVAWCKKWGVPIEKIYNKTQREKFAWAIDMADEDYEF
Summary of the method: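 Topo I (2 U) relaxation of 250 ng supercoiled plasmid at pH 7.9 in Tris/NaCl/EDTA/BSA/spermidine/glycerol buffer, 37 °C for 30 min, with matched DMSO. Stopped with SDS, proteinase K digestion, 1% agarose TAE gel, ethidium stain. Supercoiled-band intensity of each compound is divided by that of the camptothecin control.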

[2] = target: T1, DNA topoisomerase 1 (Homo sapiens); test: Inhibition of topoisomerase 1 (unknown origin)-mediated relaxation of supercoiled plasmid DNA assessed as concentration of the compound exhibiting activity of 100 uM camptothecin after 30 mins by agarose gel electrophoresis
[3] = target: DNA topoisomerase 2-alpha (Homo sapiens) (UniProt P11388); test: Inhibition of topoisomerase 2 (unknown origin)-mediated kinetoplast DNA decatenation assessed as concentration of the compound exhibiting activity of 100 uM etoposide after 30 mins by agarose gel electrophoresis
[4] = target: DNA topoisomerase 2-alpha (Homo sapiens) (UniProt P11388); test: Inhibition of topoisomerase 2 (unknown origin)-mediated kinetoplast DNA decatenation assessed as intensity of supercoiled DNA after 30 mins by agarose gel electrophoresis relative to etoposide
Summary of the method: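 kDNA with 2 U topoisomerase II, 37 °C for 30 min, then proteinase K for 15 min at 37 °C and a 1% agarose TAE gel at 1 V/cm. Supercoiled-DNA band intensity was measured, and each compound's value was standardized by dividing it by the etoposide value.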

[5] = target: T1, DNA topoisomerase 1 (Homo sapiens); test: Inhibition of topoisomerase 1 (unknown origin)-mediated relaxation of supercoiled plasmid DNA at 100 uM after 30 mins by agarose gel electrophoresis
[6] = target: DNA topoisomerase 2-alpha (Homo sapiens) (UniProt P11388); test: Inhibition of topoisomerase 2 (unknown origin)-mediated kinetoplast DNA decatenation at 100 uM after 30 mins by agarose gel electrophoresis

Chain of DNA topoisomerase 2-alpha (Homo sapiens) (P11388 whole entry): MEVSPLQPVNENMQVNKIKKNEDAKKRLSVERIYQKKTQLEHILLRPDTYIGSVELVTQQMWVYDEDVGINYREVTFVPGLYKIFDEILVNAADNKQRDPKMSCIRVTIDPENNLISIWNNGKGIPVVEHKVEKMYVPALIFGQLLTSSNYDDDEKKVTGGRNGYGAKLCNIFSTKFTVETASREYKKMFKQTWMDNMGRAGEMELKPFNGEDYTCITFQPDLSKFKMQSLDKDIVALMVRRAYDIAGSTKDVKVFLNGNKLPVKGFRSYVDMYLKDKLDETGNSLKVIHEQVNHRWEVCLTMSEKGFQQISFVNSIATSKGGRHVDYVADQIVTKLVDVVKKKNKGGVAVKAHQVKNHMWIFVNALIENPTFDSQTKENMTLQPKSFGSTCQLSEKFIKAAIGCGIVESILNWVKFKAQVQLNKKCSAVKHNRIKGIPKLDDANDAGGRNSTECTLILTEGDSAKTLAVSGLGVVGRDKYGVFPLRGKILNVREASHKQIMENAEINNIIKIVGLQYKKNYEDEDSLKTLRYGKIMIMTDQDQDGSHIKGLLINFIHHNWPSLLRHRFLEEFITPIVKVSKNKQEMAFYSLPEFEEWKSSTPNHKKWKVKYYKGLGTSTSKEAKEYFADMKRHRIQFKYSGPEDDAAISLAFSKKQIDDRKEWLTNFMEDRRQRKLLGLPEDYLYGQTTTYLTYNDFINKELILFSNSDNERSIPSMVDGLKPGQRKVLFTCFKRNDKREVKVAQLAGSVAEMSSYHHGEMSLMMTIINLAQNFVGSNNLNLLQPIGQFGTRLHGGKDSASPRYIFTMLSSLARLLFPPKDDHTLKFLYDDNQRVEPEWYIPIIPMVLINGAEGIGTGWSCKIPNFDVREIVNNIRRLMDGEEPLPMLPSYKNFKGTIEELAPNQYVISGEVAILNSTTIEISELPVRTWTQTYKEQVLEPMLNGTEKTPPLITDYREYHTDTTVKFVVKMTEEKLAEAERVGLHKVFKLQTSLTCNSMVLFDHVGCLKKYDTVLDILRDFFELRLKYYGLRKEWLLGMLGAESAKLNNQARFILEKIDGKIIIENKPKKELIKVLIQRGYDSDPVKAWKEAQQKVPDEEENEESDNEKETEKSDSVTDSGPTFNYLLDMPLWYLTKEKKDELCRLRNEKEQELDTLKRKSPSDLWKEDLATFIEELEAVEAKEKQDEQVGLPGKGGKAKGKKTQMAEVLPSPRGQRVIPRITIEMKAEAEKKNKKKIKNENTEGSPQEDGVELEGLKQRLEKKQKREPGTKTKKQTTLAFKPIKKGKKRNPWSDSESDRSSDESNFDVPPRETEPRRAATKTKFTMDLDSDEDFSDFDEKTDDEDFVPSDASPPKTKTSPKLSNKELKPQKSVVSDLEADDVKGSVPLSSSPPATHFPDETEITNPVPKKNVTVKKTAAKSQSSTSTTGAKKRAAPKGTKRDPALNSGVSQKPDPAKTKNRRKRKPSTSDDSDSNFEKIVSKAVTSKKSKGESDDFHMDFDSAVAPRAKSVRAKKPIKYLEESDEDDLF

Row | SMILES | fold change (FC) [1] | Activity [2] [µM] | Activity [3] [µM] | fold change (FC) [4] | inhibition [5] | inhibition [6]
1 | C=CCNC(=O)O[C@H]1CC[C@]2(C)[C@H]3CC=C4[C@@H]5CC(C)(C)CC[C@]5(C(=O)O)CC[C@@]4(C)[C@]3(C)CC[C@H]2C1(C)C | 1.57 | 15.2 | 53 | 1.26 |  | 
2 | CC1(C)CC[C@]2(C(=O)NCc3ccccc3)CC[C@]3(C)C(=CC[C@@H]4[C@@]5(C)CC[C@H](OC(=O)NCc6ccccc6)C(C)(C)[C@@H]5CC[C@]43C)[C@@H]2C1 | 1.42 | 25.4 | 57 | 1.21 |  | 
3 | CC1(C)CC[C@]2(C(=O)NCc3ccccc3)CC[C@]3(C)C(=CC[C@@H]4[C@@]5(C)CC[C@H](O)C(C)(C)[C@@H]5CC[C@]43C)[C@@H]2C1 | 0.98 |  |  | 1.07 | Active | Active
4 | COc1cc([C@@H]2c3cc4c(cc3[C@@H](O[C@@H]3O[C@@H]5CO[C@@H](C)O[C@H]5[C@H](O)[C@H]3O)[C@H]3COC(=O)[C@H]23)OCO4)cc(OC)c1O |  |  |  |  |  | Active
5 | CC1(C)CC[C@]2(C(=O)NS(=O)(=O)c3ccccc3)CC[C@]3(C)C(=CC[C@@H]4[C@@]5(C)CC[C@H](OC(=O)NS(=O)(=O)c6ccccc6)C(C)(C)[C@@H]5CC[C@]43C)[C@@H]2C1 | 1.36 | 23.1 |  | 0.91 |  | 
6 | CC1(C)CC[C@]2(C(=O)O)CC[C@]3(C)C(=CC[C@@H]4[C@@]5(C)CC[C@H](OC(=O)Nc6ccc(-c7ccccc7)cc6)C(C)(C)[C@@H]5CC[C@]43C)[C@@H]2C1 | 0.79 |  | 46.5 | 1.21 |  | 
7 | CC1(C)CC[C@]2(C(=O)Nc3cccc4ccccc34)CC[C@]3(C)C(=CC[C@@H]4[C@@]5(C)CC[C@H](OC(=O)Nc6cccc7ccccc67)C(C)(C)[C@@H]5CC[C@]43C)[C@@H]2C1 | 1.55 | 17.4 |  | 1.07 |  | Active
8 | CC1(C)CC[C@]2(C(=O)O)CC[C@]3(C)C(=CC[C@@H]4[C@@]5(C)CC[C@H](OC(=O)NCc6ccccc6)C(C)(C)[C@@H]5CC[C@]43C)[C@@H]2C1 | 1.64 | 16.1 | 68 | 1.12 |  | 
9 | CC1(C)CC[C@]2(C(=O)O)CC[C@]3(C)C(=CC[C@@H]4[C@@]5(C)CC[C@H](O)C(C)(C)[C@@H]5CC[C@]43C)[C@@H]2C1 | 0.84 | 265 | 276 | 0.74 |  | 
10 | CC1(C)CC[C@]2(C(=O)O)CC[C@]3(C)C(=CC[C@@H]4[C@@]5(C)CC[C@H](OS(=O)(=O)c6ccccc6)C(C)(C)[C@@H]5CC[C@]43C)[C@@H]2C1 | 0.54 |  |  | 0.92 |  | 
11 | CC1(C)CC[C@]2(C(=O)O)CC[C@]3(C)C(=CC[C@@H]4[C@@]5(C)CC[C@H](OC(=O)Nc6cccc7ccccc67)C(C)(C)[C@@H]5CC[C@]43C)[C@@H]2C1 | 0.4 |  |  | 1.03 |  | Active

From ChEMBL document CHEMBL3097996, “Rational design and synthesis of topoisomerase I and II inhibitors based on oleanolic acid moiety for new anti-cancer drugs” (Bioorg Med Chem, 2014)
